# Results as given in ChEMBL document CHEMBL3124806, “Imidazopyridine-fused [1,3]-diazepinones: synthesis and antiproliferative activity” (Eur J Med Chem, 2014).
# Key:
# Format in all cases: functional
# [1] = system: DU-145; assay: Cytotoxicity against human DU145 cells assessed as cell growth at 10 uM after 48 hrs by SRB assay relative to untreated control; settings: DU-145, 48 h, read-out: Activity
# In short: (§1)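 NCI-60 panel screen at a single concentration of 10 μM with 48 h incubation. Cell density measured by sulforhodamine B protein-binding dye and read spectrophotometrically. Growth expressed as percent of untreated control cells.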
# [2] = system: SN12C; assay: Cytotoxicity against human SN12C cells assessed as cell growth at 10 uM after 48 hrs by SRB assay relative to untreated control; settings: read-out: Activity
# In short: (§2)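 NCI-60 single-dose screen. Compounds were added to the cultures at 10 μM and incubated for 48 h. The end point was sulforhodamine B protein staining read spectrophotometrically. Growth is reported as percent of untreated control cells.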
# [3] = system: KM12; assay: Cytotoxicity against human KM12 cells assessed as cell growth at 10 uM after 48 hrs by SRB assay relative to untreated control; settings: KM12, 48 h, read-out: Activity; in short: as §1
# [4] = system: OVCAR-3; assay: Cytotoxicity against human OVCAR3 cells assessed as cell growth at 10 uM after 48 hrs by SRB assay relative to untreated control; settings: OVCAR-3, 48 h, read-out: Activity
# In short: (§3)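 NCI-60 one-dose screen: each agent added at 10 µM, cultures incubated 48 h. Endpoint by sulforhodamine B protein-binding dye read spectrophotometrically; growth expressed as percent of untreated control cells.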
# [5] = Cytotoxicity against human UO31 cells assessed as cell growth at 10 uM after 48 hrs by SRB assay relative to untreated control; settings: UO-31, 48 h, read-out: Activity; in short: as §2
# [6] = system: MDA-MB-435; assay: Cytotoxicity against human MDA-MB-435 cells assessed as cell growth at 10 uM after 48 hrs by SRB assay relative to untreated control; settings: MDA-MB-435, 48 h, read-out: Activity; in short: as §3
# [7] = system: K562; assay: Cytotoxicity against human K562 cells assessed as cell growth at 10 uM after 48 hrs by SRB assay relative to untreated control; settings: K562, 48 h, read-out: Activity; in short: as §1
# [8] = system: 786-0; assay: Cytotoxicity against human […] cells assessed as cell growth at 10 uM after 48 hrs by SRB assay relative to untreated control; settings: 786-0, 48 h, read-out: Activity; in short: as §1
# [9] = system: BT-549; assay: Cytotoxicity against human BT549 cells assessed as cell growth at 10 uM after 48 hrs by SRB assay relative to untreated control; settings: BT-549, 48 h, read-out: Activity; in short: as §1
# [10] = Cytotoxicity against human UACC257 cells assessed as cell growth at 10 uM after 48 hrs by SRB assay relative to untreated control; settings: UACC-257, 48 h, read-out: Activity; in short: as §2
# [11] = system: NCI-H522; assay: Cytotoxicity against human NCI-H522 cells assessed as cell growth at 10 uM after 48 hrs by SRB assay relative to untreated control; settings: NCI-H522, 48 h, read-out: Activity; in short: as §3
# [12] = system: U-251; assay: Cytotoxicity against human U251 cells assessed as cell growth at 10 uM after 48 hrs by SRB assay relative to untreated control; settings: U-251, 48 h, read-out: Activity; in short: as §2
# [13] = Cytotoxicity against human NCI-ADR-RES cells assessed as cell growth at 10 uM after 48 hrs by SRB assay relative to untreated control; settings: read-out: Activity; in short: as §3
# [14] = system: Malme-3M; assay: Cytotoxicity against human MALME-3M cells assessed as cell growth at 10 uM after 48 hrs by SRB assay relative to untreated control; settings: read-out: Activity; in short: as §1
# [15] = system: LOX IMVI; assay: Cytotoxicity against human LOXIMVI cells assessed as cell growth at 10 uM after 48 hrs by SRB assay relative to untreated control; settings: read-out: Activity; in short: as §1
# [16] = system: SF-268; assay: Cytotoxicity against human SF268 cells assessed as cell growth at 10 uM after 48 hrs by SRB assay relative to untreated control; settings: SF-268, 48 h, read-out: Activity; in short: as §3
# [17] = system: M14; assay: Cytotoxicity against human M14 cells assessed as cell growth at 10 uM after 48 hrs by SRB assay relative to untreated control; settings: M14, 48 h, read-out: Activity; in short: as §1
# [18] = Cytotoxicity against human OVCAR5 cells assessed as cell growth at 10 uM after 48 hrs by SRB assay relative to untreated control; settings: OVCAR-5, 48 h, read-out: Activity; in short: as §3
# [19] = system: A498; assay: Cytotoxicity against human A498 cells assessed as cell growth at 10 uM after 48 hrs by SRB assay relative to untreated control; settings: A498, 48 h, read-out: Activity; in short: as §1
# [20] = system: SR; assay: Cytotoxicity against human SR cells assessed as cell growth at 10 uM after 48 hrs by SRB assay relative to untreated control; settings: read-out: Activity; in short: as §2
# [21] = system: SF-295; assay: Cytotoxicity against human SF295 cells assessed as cell growth at 10 uM after 48 hrs by SRB assay relative to untreated control; settings: SF-295, 48 h, read-out: Activity; in short: as §3
# [22] = system: PC-3; assay: Cytotoxicity against human PC3 cells assessed as cell growth at 10 uM after 48 hrs by SRB assay relative to untreated control; settings: PC-3, 48 h, read-out: Activity; in short: as §3
# [23] = system: HOP-92; assay: Cytotoxicity against human HOP92 cells assessed as cell growth at 10 uM after 48 hrs by SRB assay relative to untreated control; settings: HOP-92, 48 h, read-out: Activity; in short: as §1
# [24] = system: NCI-H460; assay: Cytotoxicity against human NCI-H460 cells assessed as cell growth at 10 uM after 48 hrs by SRB assay relative to untreated control; settings: NCI-H460, 48 h, read-out: Activity; in short: as §3
# [25] = system: RXF 393; assay: Cytotoxicity against human RXF393 cells assessed as cell growth at 10 uM after 48 hrs by SRB assay relative to untreated control; settings: RXF 393, 48 h, read-out: Activity; in short: as §3
# [26] = system: NCI-H226; assay: Cytotoxicity against human NCI-H226 cells assessed as cell growth at 10 uM after 48 hrs by SRB assay relative to untreated control; settings: NCI-H226, 48 h, read-out: Activity; in short: as §3
# [27] = system: SW-620; assay: Cytotoxicity against human SW620 cells assessed as cell growth at 10 uM after 48 hrs by SRB assay relative to untreated control; settings: SW-620, 48 h, read-out: Activity; in short: as §2
# [28] = system: SK-MEL-28; assay: Cytotoxicity against human SK-MEL-28 cells assessed as cell growth at 10 uM after 48 hrs by SRB assay relative to untreated control; settings: SK-MEL-28, 48 h, read-out: Activity; in short: as §2
# [29] = system: HCT-15; assay: Cytotoxicity against human HCT15 cells assessed as cell growth at 10 uM after 48 hrs by SRB assay relative to untreated control; settings: HCT-15, 48 h, read-out: Activity; in short: as §1
# [30] = Cytotoxicity against human OVCAR4 cells assessed as cell growth at 10 uM after 48 hrs by SRB assay relative to untreated control; settings: OVCAR-4, 48 h, read-out: Activity; in short: as §3
# [31] = system: HCC 2998; assay: Cytotoxicity against human HCC2998 cells assessed as cell growth at 10 uM after 48 hrs by SRB assay relative to untreated control; settings: HCC 2998, 48 h, read-out: Activity; in short: as §1
# [32] = system: HOP-62; assay: Cytotoxicity against human HOP62 cells assessed as cell growth at 10 uM after 48 hrs by SRB assay relative to untreated control; settings: HOP-62, 48 h, read-out: Activity; in short: as §1
smiles,measurement,setting,value
O=C1c2c(nc3ccccn23)N=C(c2ccccc2)N2CCC[C@@H]12,growth at 10 µM,[1],97%
same,growth at 10 µM,[2],99.6%
same,growth at 10 µM,[3],101%
same,growth at 10 µM,[4],105%
same,growth at 10 µM,[5],88.7%
same,growth at 10 µM,[6],101%
same,growth at 10 µM,[7],124%
same,growth at 10 µM,[8],97.9%
same,growth at 10 µM,[9],99.1%
same,growth at 10 µM,[10],94.5%
same,growth at 10 µM,[11],127%
same,growth at 10 µM,[12],96.2%
same,growth at 10 µM,[13],97.7%
same,growth at 10 µM,[14],102%
same,growth at 10 µM,[15],90.1%
same,growth at 10 µM,[16],97.8%
same,growth at 10 µM,[17],96.5%
same,growth at 10 µM,[18],94.2%
same,growth at 10 µM,[19],89.3%
same,growth at 10 µM,[20],118%
same,growth at 10 µM,[21],103%
same,growth at 10 µM,[22],92.6%
same,growth at 10 µM,[23],82.7%
same,growth at 10 µM,[24],103%
same,growth at 10 µM,[25],98.5%
same,growth at 10 µM,[26],94.9%
same,growth at 10 µM,[27],102%
same,growth at 10 µM,[28],108%
same,growth at 10 µM,[29],93.8%
same,growth at 10 µM,[30],95.2%
same,growth at 10 µM,[31],94.7%
same,growth at 10 µM,[32],99.9%
